Results as given in ChEMBL document CHEMBL4619769, “N-Aryl-3-mercaptosuccinimides as Antivirulence Agents Targeting Pseudomonas aeruginosa Elastase and Clostridium Collagenases” (J Med Chem, 2020).
Calls of active or inactive are those of the source. No cut-off for these calls is given here.

Test system: HepG2
Assay: Cytotoxicity against human HepG2 cells assessed as reduction in cell viability by MTT assay
Format: cell-based
Details: not given

Row | SMILES | IC50
1 | O=C(CS)Nc1ccc(Cl)c(Cl)c1 | > 100 µM
2 | CC(=O)c1ccc(N2C(=O)CC(S)C2=O)cc1 (stereo unspecified) | > 100 µM
3 | CC(=O)c1ccc(NC(=O)CS)cc1 | > 100 µM
4 | O=C1CC(S)C(=O)N1c1ccc(Cl)c(Cl)c1 (stereo unspecified) | > 100 µM

Test system: Pseudomonas aeruginosa
Assay: Toxicity in Pseudomonas aeruginosa PA14 assessed as reduction in bacterial growth after 18 hrs
Format: organism-based
Details: in vivo

Row | SMILES | MIC
5 | O=C1CC(CS)C(=O)N1c1ccc(Cl)c(Cl)c1 (stereo unspecified) | > 100 µM
6 | O=C1CC(CS)C(=O)N1c1ccc(F)c(F)c1 (stereo unspecified) | > 100 µM
7 | O=C1CC(S)C(=O)N1c1ccc(F)c(F)c1 (stereo unspecified) | > 100 µM
8 | O=C1CC(S)C(=O)N1c1ccc(Cl)c(Cl)c1 (stereo unspecified) | > 100 µM

Molecular target: T1, Elastase (Pseudomonas aeruginosa (strain ATCC 15692 / PAO1 / 1C / PRS 101 / LMG12228), UniProt P14756)
T1 sequence (P14756 whole entry): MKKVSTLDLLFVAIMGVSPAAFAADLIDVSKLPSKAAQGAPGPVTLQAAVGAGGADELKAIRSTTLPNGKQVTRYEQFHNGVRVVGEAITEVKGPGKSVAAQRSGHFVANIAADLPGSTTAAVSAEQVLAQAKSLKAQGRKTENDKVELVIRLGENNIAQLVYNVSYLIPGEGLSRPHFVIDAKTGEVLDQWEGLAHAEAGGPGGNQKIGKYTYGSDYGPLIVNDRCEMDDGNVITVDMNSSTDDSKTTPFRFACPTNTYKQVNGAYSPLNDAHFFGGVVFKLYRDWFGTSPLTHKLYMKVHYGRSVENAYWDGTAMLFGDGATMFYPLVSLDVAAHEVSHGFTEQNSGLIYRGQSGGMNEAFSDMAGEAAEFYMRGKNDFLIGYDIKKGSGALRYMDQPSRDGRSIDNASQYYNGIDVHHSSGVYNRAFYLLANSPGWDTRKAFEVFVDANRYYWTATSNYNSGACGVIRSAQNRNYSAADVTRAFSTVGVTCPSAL
Assay: Inhibition of Pseudomonas aeruginosa PA14 LasB using 2-Aminobenzoyl-AlaGly-Leu-Ala-4-Nitrobenzylamide as fluorogenic substrate preincubated for 15 mins followed by substrate addition measured after 60 mins by FRET assay
Details: not given
Method in brief: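 IC50 from at least two independent experiments, each run in duplicate. Thioacetate analogues were scored as percent inhibition at 200 μM.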

Row | SMILES | IC50
9 | CC(=O)SC1CC(=O)N(c2ccc(Cl)c(Cl)c2)C1=O (stereo unspecified) | > 200 µM
10 | COc1ccc(N2C(=O)CC(SC(C)=O)C2=O)cc1 (stereo unspecified) | > 200 µM
11 | CC(=O)SCC1CC(=O)N(c2ccc(C(C)=O)cc2)C1=O (stereo unspecified) | > 200 µM
12 | CC(=O)c1ccc(N2C(=O)CC(CS)C2=O)cc1 (stereo unspecified) | > 200 µM
13 | CC(=O)SC1CC(=O)N(c2ccc(OC(F)(F)F)c(Cl)c2)C1=O (stereo unspecified) | > 200 µM
14 | CC(=O)SCC1CC(=O)N(c2ccc(Cl)c(Cl)c2)C1=O (stereo unspecified) | > 200 µM
15 | COc1ccc(N2C(=O)CC(CSC(C)=O)C2=O)cc1 (stereo unspecified) | > 200 µM
16 | CC(=O)SCC1CC(=O)N(c2ccccc2)C1=O (stereo unspecified) | > 200 µM

Test system: HEK293
Assay: Cytotoxicity against HEK293 cells assessed as reduction in cell viability by MTT assay
Format: cell-based
Details: Homo sapiens

Row | SMILES | IC50
17 | O=C(CS)Nc1ccc(Cl)c(Cl)c1 | > 100 µM
18 | CC(=O)c1ccc(N2C(=O)CC(S)C2=O)cc1 (stereo unspecified) | > 100 µM
19 | CC(=O)c1ccc(NC(=O)CS)cc1 | > 100 µM
20 | O=C1CC(S)C(=O)N1c1ccc(Cl)c(Cl)c1 (stereo unspecified) | > 100 µM

Test system: A549
Assay: Cytotoxicity against human A549 cells assessed as reduction in cell viability by MTT assay
Format: cell-based
Details: not given

Row | SMILES | IC50
21 | O=C(CS)Nc1ccc(Cl)c(Cl)c1 | > 100 µM
22 | CC(=O)c1ccc(N2C(=O)CC(S)C2=O)cc1 (stereo unspecified) | > 100 µM
23 | CC(=O)c1ccc(NC(=O)CS)cc1 | > 100 µM
24 | O=C1CC(S)C(=O)N1c1ccc(Cl)c(Cl)c1 (stereo unspecified) | > 100 µM

Molecular target: T1, Elastase
Assay: Inhibition of Pseudomonas aeruginosa LasB using aminobenzoyl-Ala-Gly-Leu-Ala-p-nitro-benzyl-amide as fluorogenic substrate by fluorimetric assay
Details: not given

Row | SMILES | Ki
25 | NC(=O)[C@H](Cc1ccc(O)cc1)NC(=O)[C@H](Cc1c[nH]c2ccccc12)NC(=O)CS | 0.0405 µM

Test system: not listed separately
Assay: Toxicity in 1 day post-fertilized zebrafish embryo AB measured up to 120 hrs post-fertilization by microscopic analysis
Design: species or system Danio rerio
Details: in vivo, read-out: MTC
Method in brief: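 Embryos were placed singly per well, 10 per condition, in freshly prepared compound at 2–100 μM with 1% DMSO final. Defects, heart rate, touch-evoked locomotion and survival were scored daily by microscopy; read-out was maximum tolerated concentration.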

Row | SMILES | MNTC
26 | O=C(CS)Nc1ccc(Cl)c(Cl)c1 | 10 µM
27 | CC(=O)c1ccc(N2C(=O)CC(S)C2=O)cc1 (stereo unspecified) | ≥ 30 µM
28 | O=C1CC(S)C(=O)N1c1ccc(F)c(F)c1 (stereo unspecified) | ≥ 30 µM

Molecular target: T2, Collagenase ColH (Hathewaya histolytica, UniProt Q46085)
T2 sequence (Q46085 whole entry): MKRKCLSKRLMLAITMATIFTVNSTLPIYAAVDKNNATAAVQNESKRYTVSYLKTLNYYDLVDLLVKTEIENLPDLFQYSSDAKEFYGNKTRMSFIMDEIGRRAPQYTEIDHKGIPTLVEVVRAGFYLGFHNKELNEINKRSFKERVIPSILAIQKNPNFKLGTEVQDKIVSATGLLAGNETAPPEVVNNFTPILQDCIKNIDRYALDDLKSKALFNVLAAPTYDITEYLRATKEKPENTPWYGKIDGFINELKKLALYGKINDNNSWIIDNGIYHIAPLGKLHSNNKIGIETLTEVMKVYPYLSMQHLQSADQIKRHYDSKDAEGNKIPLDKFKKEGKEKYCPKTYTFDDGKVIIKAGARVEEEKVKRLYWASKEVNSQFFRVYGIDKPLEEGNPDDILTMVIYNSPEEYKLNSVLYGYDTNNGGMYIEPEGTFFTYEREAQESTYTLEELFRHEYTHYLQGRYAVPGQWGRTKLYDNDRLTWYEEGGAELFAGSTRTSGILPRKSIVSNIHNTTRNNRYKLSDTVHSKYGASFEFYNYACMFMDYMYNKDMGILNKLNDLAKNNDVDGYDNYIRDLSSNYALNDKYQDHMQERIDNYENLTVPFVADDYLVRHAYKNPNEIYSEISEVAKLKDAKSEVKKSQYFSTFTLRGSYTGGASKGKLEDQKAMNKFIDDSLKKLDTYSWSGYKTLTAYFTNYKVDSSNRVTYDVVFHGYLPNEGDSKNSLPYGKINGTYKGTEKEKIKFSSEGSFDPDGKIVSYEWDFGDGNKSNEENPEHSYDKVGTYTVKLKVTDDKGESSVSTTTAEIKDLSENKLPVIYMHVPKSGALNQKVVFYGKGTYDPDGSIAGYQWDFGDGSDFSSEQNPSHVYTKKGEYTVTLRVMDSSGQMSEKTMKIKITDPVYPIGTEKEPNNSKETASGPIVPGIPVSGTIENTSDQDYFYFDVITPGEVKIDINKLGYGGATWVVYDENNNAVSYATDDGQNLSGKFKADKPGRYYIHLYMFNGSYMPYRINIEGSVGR
Assay: Inhibition of Clostridium histolyticum ColH peptidase domain expressed in Escherichia coli BL21(DE3) cells using Mca-Ala-Gly-Pro-Pro-Gly-Pro-Dpa-Gly-Arg-NH2 as substrate preincubated for 1 hr followed by substrate addition measured for 2 mins by FRET assay
Details: not given
Method in brief: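 Peptidolytic ColH-PD activity read by FRET. Compounds were first screened at 1 μM (means of three independent experiments), then tested dose-response with the reducing agent TCEP present. IC50 values came from at least two independent experiments run in duplicate.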

Row | SMILES | IC50
29 | CC(=O)c1ccc(NC(=O)CS)cc1 | 0.017 µM

Test system: Hathewaya histolytica
Assay: Toxicity in Clostridium histolyticum DSM 1126 assessed as reduction in bacterial growth after 48 hrs
Format: organism-based
Details: in vivo
Method in brief: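 Brain heart infusion broth; inoculum adjusted to McFarland 2 then prediluted 1:100. […] Means of at least two independent determinations.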

Row | SMILES | MIC
30 | CC(=O)c1ccc(N2C(=O)CC(S)C2=O)cc1 (stereo unspecified) | > 100 µM

Test system: Bacillus cereus
Assay: Ex vivo inhibition of Bacillus cereus Q1 ColQ1-mediated collagenolytic-activity in pig skin explant assessed as reduction in hydroxyproline release up to 400 uM preincubated for 1 hr followed by skin explant addition and measured upto 24 hrs by spectrophotometric assay
Details: not given
Method in brief: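 Pig skin explant punches, stored in DMEM with 15% glycerol at −80 °C, incubated in DMEM with 300 nM ColQ1, 4 mM CaCl2 and 10 μM ZnCl2. Compound pre-incubated with the enzyme mixture for 1 h at 37 °C, 5% CO2, then explant added, shaken at 300 rpm at 37 °C. Medium sampled at time points; hydroxyproline measured by absorbance against a hydroxyproline calibration curve.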

Row | SMILES | inhibition
31 | CC(=O)c1ccc(N2C(=O)CC(S)C2=O)cc1 (stereo unspecified) | Active
